Laboratory results taken from PubChem BioAssay AID504354 (Broad Institute, 2011).
Values without a mark were called inactive.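 Rule for the calls: active = curve reaches 10% of the strong reference activator's caspase signal at or below the top valid tested dose; inactive = signal moves in the opposite direction, or the rest.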

experiment: apoptosis induction in non-primed human MEWO line – cell-based, luminescence, dry powder, set 2, counter-screen for A1 inhibitor project, dose response (AID 504354); details: MEWO cells (unprimed), caspase-Glo luminescence, 3 h, stronger effect = higher value; at 35 µM unless noted
Method in brief: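 Material – unprimed MEWO cell line expressing A1 · Quantity – 2500 cells per well · Medium – RPMI-1640 growth medium with 10% FBS · Doses – compound delivered into wells by pin transfer · Times – 3 h 37 °C compound exposure, 1 h room-temperature reagent incubation · Measured by – CaspaseGlo luminescence · Evaluation – caspase activity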

Compound	caspase activation
Cc1ccc(Nc2c([N+](=O)[O-])c(=O)n(C)c3ccccc23)cc1	1.4% [at 1 µM]
Cn1c(=O)c([N+](=O)[O-])c(Cl)c2ccccc21	4.66% [at 8 µM]
O=c1oc2ccccc2c(Cl)c1[N+](=O)[O-]	-4.52% [at 16 µM]
CCOCCCNc1c([N+](=O)[O-])c(=O)n(C)c2ccccc12	2.4%
O=C(Oc1cccc(/C=N/Nc2nc(Nc3ccccc3)nc(N3CCOCC3)n2)c1)c1ccco1	2.6% [at 16 µM]
CCOC(=O)N1CCN(c2c([N+](=O)[O-])c(=O)n(C)c3ccccc23)CC1	2.35%
O=c1oc2ccccc2c(N2CCCCC2)c1[N+](=O)[O-]	-1.32% [at 16 µM]
Cc1ccc(Sc2c([N+](=O)[O-])c(=O)oc3ccccc23)cc1	-4.32%
O=c1oc2ccccc2c(Sc2ccccc2)c1[N+](=O)[O-]	-5.15%
CN1C(=O)C(C)(C)N(Cc2ccccc2)c2ccccc21	0.935% [at 2.1 µM]
O=[N+]([O-])c1cnc2ccccc2c1Sc1ccccc1	5.29% [at 16 µM]
Cn1c(=O)c([N+](=O)[O-])c(Oc2ccccc2)c2ccccc21	2.97% [at 0.135 µM]
CCSc1c([N+](=O)[O-])c(=O)oc2ccccc12	-0.935% [at 0.26 µM]
Cn1c(=O)c([N+](=O)[O-])c(-n2cnc3ccccc32)c2ccccc21	1.87% [at 4.2 µM]
Cc1ccc(Sc2c([N+](=O)[O-])c(=O)n(C)c3ccccc23)cc1	2.38%
Cc1ccc(Nc2c([N+](=O)[O-])c(=O)oc3ccccc23)cc1	1.87% [at 2.1 µM]
Cc1ccc(Sc2cc(=O)n(C)c3ccccc23)cc1	-6.38%
Cn1c(=O)c([N+](=O)[O-])c(Nc2ccc(Cl)cc2)c2ccccc21	1.87% [at 1 µM]
Cc1ccc(Sc2c([N+](=O)[O-])cnc3ccccc23)cc1	6.63% [at 16 µM]
O=c1oc2ccccc2c(Nc2cc(Cl)cc(Cl)c2)c1[N+](=O)[O-]	-1.06% [at 8 µM]
